Reference: ChEMBL document CHEMBL4725479, “Benzoxaboroles: New Potent Inhibitors of the Carbonic Anhydrases of the Pathogenic Bacterium Vibrio cholerae” (ACS Med Chem Lett, 2020)

What was measured:
[1] = Inhibition of Vibrio cholerae beta carbonic anhydrase incubated for 30 mins prior to testing measured for 10 to 100 secs by phenol red-based stopped-flow CO2 hydration assay
Outline: (§1)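 Stopped-flow CO2 hydrase assay on the α, β and γ isoforms of V. cholerae CA. KI values are the mean of 3 independent assays, with errors of ±5–10% of the reported values.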

[2] = Inhibition of Vibrio cholerae gamma carbonic anhydrase incubated for 30 mins prior to testing measured for 10 to 100 secs by phenol red-based stopped-flow CO2 hydration assay; outline: as §1
[3] = Inhibition of Vibrio cholerae alpha carbonic anhydrase incubated for 30 mins prior to testing measured for 10 to 100 secs by phenol red-based stopped-flow CO2 hydration assay; outline: as §1

SMILES	Ki [1]	Ki [2]	Ki [3]
O=[N+]([O-])c1ccc(NC(=S)Nc2ccc3c(c2)B(O)OC3)cc1	933 nM	687 nM	80 nM
O=C(NCc1ccccc1)Nc1ccc2c(c1)B(O)OC2	42100 nM	1870 nM	90 nM
O=C(Nc1ccc(C(F)(F)F)cc1)Nc1ccc2c(c1)B(O)OC2	55100 nM	957 nM	46 nM
O=C(Nc1ccccc1)Nc1ccc2c(c1)B(O)OC2	56400 nM	705 nM	117 nM
COc1ccc(NC(=S)Nc2ccc3c(c2)B(O)OC3)cc1	2300 nM	874 nM	165 nM
OB1OCc2ccc(NC(=S)Nc3ccc(C(F)(F)F)cc3)cc21	1250 nM	1920 nM	72 nM
OB1OCc2ccc(NC(=S)NCc3ccco3)cc21	31900 nM	2000 nM	220 nM
OB1OCc2ccc(NC(=S)NCCc3ccccc3)cc21	18400 nM	554 nM	102 nM
O=C(NCc1ccco1)Nc1ccc2c(c1)B(O)OC2	79900 nM	1230 nM	164 nM
Nc1ccc2c(c1)B(O)OC2	21800 nM	1170 nM	165 nM
Cc1cc(Cl)cc(CNC(=O)Nc2ccc3c(c2)B(O)OC3)c1	61300 nM	718 nM	53 nM
CC(=O)c1ccc(NC(=O)Nc2ccc3c(c2)B(O)OC3)cc1	65100 nM	1130 nM	103 nM
O=C(Nc1ccc2c(c1)B(O)OC2)Nc1c(Cl)cc(Cl)cc1Cl	84500 nM	895 nM	76 nM
OB1OCc2ccc(NC(=S)Nc3ccc(F)cc3)cc21	6350 nM	544 nM	112 nM
O=C(Nc1ccc(Cl)cc1)Nc1ccc2c(c1)B(O)OC2	19500 nM	650 nM	56 nM
Cc1ccc(NC(=S)Nc2ccc3c(c2)B(O)OC3)cc1	2590 nM	1760 nM	109 nM
OB1OCc2ccc(NC(=S)Nc3ccc4ccccc4c3)cc21	26000 nM	2970 nM	603 nM
O=[N+]([O-])c1ccc2c(c1)B(O)OC2	8870 nM	818 nM	142 nM
OB1OCc2ccc(NC(=S)Nc3ccccc3)cc21	19100 nM	834 nM	1200 nM
O=C(Nc1ccc(F)cc1)Nc1ccc2c(c1)B(O)OC2	28000 nM	644 nM	48 nM
COc1ccc(C)cc1NC(=O)Nc1ccc2c(c1)B(O)OC2	67300 nM	410 nM	556 nM
OB1OCc2ccc(NC(=S)NCc3ccccc3)cc21	30400 nM	3960 nM	96 nM
OB1OCc2ccccc21 [BENZOXABOROLE]	70300 nM	2840 nM	319 nM
OB1OCc2cc(F)ccc21 [TAVABOROLE]	97300 nM	841 nM	157 nM
